# Screening data from PubChem.
# These entries were drawn from the full list.
# HKDC1 activator: increases human hexokinase HKDC1 activity | Q2TB90 | recombinant HKDC1, G6PDH/diaphorase resazurin fluorescence; active compounds read low | 340,000 tested, 0.056% active | activity change, negative = activation, % at 20 µM | AID 493187;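 active = activation of 40% or more at 20 µM, a change of -40% or lower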
# Target sequence (Q2TB90 whole entry, looked up): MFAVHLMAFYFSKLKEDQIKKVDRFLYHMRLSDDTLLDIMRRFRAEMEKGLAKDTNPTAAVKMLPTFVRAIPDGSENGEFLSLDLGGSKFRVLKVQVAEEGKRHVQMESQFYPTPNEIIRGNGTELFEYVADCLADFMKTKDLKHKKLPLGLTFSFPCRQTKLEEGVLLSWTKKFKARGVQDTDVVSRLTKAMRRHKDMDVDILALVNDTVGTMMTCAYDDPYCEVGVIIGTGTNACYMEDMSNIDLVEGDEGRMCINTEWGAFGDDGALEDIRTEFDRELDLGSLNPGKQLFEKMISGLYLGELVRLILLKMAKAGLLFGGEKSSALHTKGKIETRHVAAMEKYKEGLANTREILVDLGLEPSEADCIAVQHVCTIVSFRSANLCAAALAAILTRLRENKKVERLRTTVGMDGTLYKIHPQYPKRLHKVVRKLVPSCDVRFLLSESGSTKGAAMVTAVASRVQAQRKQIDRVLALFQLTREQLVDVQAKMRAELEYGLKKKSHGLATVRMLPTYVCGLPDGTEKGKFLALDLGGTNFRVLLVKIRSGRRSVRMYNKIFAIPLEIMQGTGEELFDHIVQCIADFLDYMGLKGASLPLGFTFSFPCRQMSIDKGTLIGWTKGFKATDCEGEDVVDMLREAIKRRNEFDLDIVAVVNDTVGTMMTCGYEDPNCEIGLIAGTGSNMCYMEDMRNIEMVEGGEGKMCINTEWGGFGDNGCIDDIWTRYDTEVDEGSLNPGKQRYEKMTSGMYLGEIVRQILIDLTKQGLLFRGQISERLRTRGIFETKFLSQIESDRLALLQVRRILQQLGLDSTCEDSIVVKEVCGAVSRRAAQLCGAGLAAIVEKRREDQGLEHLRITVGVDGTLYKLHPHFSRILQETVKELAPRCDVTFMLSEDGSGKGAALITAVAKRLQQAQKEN
#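 Material: in-house human HKDC1 enzyme, G6PDH and diaphorase coupling enzymes | Quantity: HKDC1 at 5 µg/mL final | Medium: Tris buffer at pH 8.0 containing MgCl2 | Compound dosing: 20 µM single dose | Schedule: 90 min reaction at room temperature, dark | Measured by: Resorufin fluorescence, 525/613 nm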
# An asterisk follows results filed as active.
SMILES,HKDC1 activator
O=c1oc2c(O)c(O)cc3c(=O)oc4c(O)c(O)cc1c4c23,54
CSc1nc(N(C)CCO)c2sc3nc(-c4ccco4)c4c(c3c2n1)CCC4,47
O/C=c1\ccc2cccc3nc(C(F)(F)F)nc1c23,40
O=C1/C(=C\c2ccc(Cl)c(Cl)c2)CN(C(=O)CCN2CCOCC2)C/C1=C/c1ccc(Cl)c(Cl)c1,61
COc1ccc(S(=O)(=O)Nc2cc(SCC(=O)O)c(O)c3ccccc23)cc1,57
COC(=O)c1sc(NC(=O)CSc2nc3nc(C)cc(C)n3n2)c(C(=O)OC)c1C,35
COc1ccc(-c2nc3c(c(=O)n(C)c(=O)n3C)n2CC2CC(c3ccccc3)=NO2)cc1OC (configuration not stated),-48*
O=S(=O)(O)c1ccc(O)c2cc(Nc3ccccc3)ccc12,65
CCc1ccc(S(=O)(=O)/N=C2\C=C(Nc3cccc(C(=O)O)c3)C(=O)c3ccccc32)cc1,53
CCN=C1NN=C(c2ccc(C)cc2)CS1,-64*
O=S(=O)(c1cccc(COc2ccc(Cl)cc2Cl)c1)N1CCOCC1,39
O=C1C(Nc2ccc(O)cc2)=C/C(=N/S(=O)(=O)c2cccs2)c2ccccc21,60
Cc1cc2nnc(SCC(=O)Nc3cc(S(=O)(=O)N4CCOCC4)ccc3Cl)n2c2ccccc12,48
COCc1cc(C2C(C(=O)c3ccco3)=C(O)C(=O)N2CCOCCO)ccc1O (configuration not stated),35
O=C(NC1=C(NC2CCS(=O)(=O)C2)C(=O)c2ccccc2C1=O)c1ccccc1 (configuration not stated),53
Cc1cc(C)n(Cc2ccc(C(=O)N/N=C/c3ccc(-c4ccc([N+](=O)[O-])cc4)o3)o2)n1,66
Cn1c2ccccc2c(=O)c2c(=O)n(-c3ccccc3)c(C3CCCCC3)nc21,43
CCCc1nc2oc3c(NCC4CCCO4)ncnc3c2c2c1COC(C)(C)C2 (configuration not stated),35
COC(=O)c1ccccc1NC1=C/C(=N\S(=O)(=O)c2ccc(C(=O)O)cc2)c2ccccc2C1=O,82
Cc1cc(C(F)F)n2ncc(C(=O)NCCc3ccc(Cl)cc3)c2n1,39
O=C1C=C(Nc2ccc(F)cc2)c2ccccc2C1=O,42
COC(=O)c1ccc2c(c1)C(C)(C)C(/C=C/c1ccccc1O)=[N+]2C,38
C[c-]1[c-](C)[c-](C)[c-](C)[c-]1C.[Fe].c1cc2nccc(N3CCCC3)[c-]2c1 (configuration not stated),49
C[n+]1c(-c2ccccc2)cc2c(=Cc3ccccc3)c3ccccc3n21,42
O=C(CSc1nnc(CCCN2C(=O)c3cccc4cccc(c34)C2=O)n1-c1ccccc1)N1CCCCC1,37
SMILES,HKDC1 activator
O=S(=O)(Nc1cc(Sc2ncn[nH]2)c(O)c2ccccc12)c1ccccc1,55
Fc1ccc(F)c(C2=NNC(=Nc3ccccc3F)SC2)c1,-143*
CC(=O)NC1C(=O)N(CCN2CCOCC2)c2ccc(Cl)cc21 (configuration not stated),82
CCOC(=O)c1c(C)[nH]c(C2=NNC(=Nc3ccc(OCC)cc3)SC2)c1C,-137*
O=C1NN(c2ccccc2)C(=O)/C1=C/c1ccc(Sc2ccc(Cl)cc2)o1,42
COC1=CC(=O)C(C2CC(=O)c3c(O)cc(O)cc3O2)=CC1=O (configuration not stated),60
Oc1ccc2ccccc2c1C=Nc1ccccc1Br,38
O=C(NC(=S)NNC(=O)c1cnccn1)c1ccc(F)cc1,-48*
O=C(Nc1ccc(Cl)c(Cl)c1)Nc1nnc(-c2ccncc2)s1,41
CC(C)c1nc2oc3c(=O)[nH]cnc3c2c2c1COC(C)(C)C2,36
CC(=O)n1cc(N(C(=O)CCl)c2ccc([N+](=O)[O-])cc2)c2ccccc21,48
O=S(=O)(c1ccc(N=C2NN=C(c3cc(F)ccc3F)CS2)cc1)N1CCOCC1,-308*
Cc1cc(SCC(=O)N/N=C/c2ccc(O)c(O)c2O)c(C)cc1Br,45
CCCC(=O)N1CCN(Cc2ccc3c(c2)OCO3)CC1,-57*
O=C1C(Cl)=C(N2CCCCC2)C(=O)C(Cl)=C1c1cnc(N2CCCCC2)s1,70
CCOC(=O)N1CCN(c2cc(NCCC(=O)O)c3c4c(onc24)-c2ccccc2C3=O)CC1,37
O=C(/C=C/c1ccc(Cl)cc1)c1ccc([N+](=O)[O-])o1,54
Cc1cc2cc(CCNC(=O)c3ccc(S(=O)(=O)N4CCOCC4)cc3)c(=O)[nH]c2cc1C,41
N#CC1(NC(=O)COC(=O)c2cc(O)c3ccccc3c2O)CCCCC1,50
FC(F)Sc1ccc(N=C2NN=C(c3ccc4c(c3)OCCO4)CS2)cc1,-101*
O=C(/C=C/Sc1ccccc1)c1ccccc1,36
Oc1ccc(/C=N/Nc2ncc(Br)cn2)c(O)c1,39
O=C1C(=O)c2c(C(=O)c3ccccc3)coc2-c2ccccc21,51
O=Cc1[nH]c2ccccc2c1N(C(=O)CCl)c1ccccc1,35
COCc1cc(SC2CCCCC2)nc(C)n1,46
SMILES,HKDC1 activator
O=C(CCc1ccccc1)NCC(=O)N/N=C/c1ccc(O)cc1O,-43*
Cc1cc(NC(=S)NC(=O)c2ccccc2)ccc1-c1cc2ccccc2oc1=O,-47*
O=C(Nc1ccc(Nc2ccncc2)cc1)c1ccc(Nc2ccnc3ccc([N+](=O)[O-])cc23)cc1,44
COc1cccc(OC)c1-c1nn2c(-c3cc(-c4ccccc4)n[nH]3)nnc2s1,44
COc1cc(/C=C(\C#N)c2nc3ccc(C)cc3[nH]2)cc([N+](=O)[O-])c1O,41
CC(=O)Nc1ccc(C2=NNC(=Nc3ccc(S(=O)(=O)N4CCOCC4)cc3)SC2)cc1,-339*
O=C(O)c1ccccc1-c1c2cc(I)c(=O)c(I)c-2oc2c(I)c(O)c(I)cc12,69
C=CC(=O)N1C/C(=C/c2ccc(F)cc2)C(=O)/C(=C\c2ccc(F)cc2)C1,36
CC(=O)N1c2ccc(Cl)cc2C2C=CCC2C1c1cccc2ccccc12 (configuration not stated),42
CCCOc1ccc(/C=N/NC(=S)Nc2ccccc2[N+](=O)[O-])c(O)c1,-48*
Fc1ccccc1N=C1NN=C(c2ccccc2)CS1,-82*
CN1CCN(C2=C(Cl)C(=O)c3ccccc3C2=O)CC1,44
Cc1cc(C)c(S(=O)(=O)/N=C2/C=C(SCC(=O)O)C(=O)c3ccccc32)cc1C,51
O=C(CNC(=O)c1ccncc1)N/N=C/c1ccc(O)cc1O,-41*
Cc1ccc(Sc2ccc(/C=C3/C(=O)NN(c4ccccc4)C3=O)o2)cc1,35
CCOC(=O)c1c(C)[nH]c(C2=NNC(=Nc3ccccc3)SC2)c1C,-306*
N#C/C(=C(/O)CCl)c1nc2c(s1)CCc1ccccc1-2,44
CC1(C)C(=O)Nc2ccccc2N1C(=O)COC(=O)c1cc(Cl)cc(Cl)c1,-41*
CC1=NOC(=O)/C1=C\c1ccc(-c2ccc(Br)cc2)o1,42
CC(=O)n1cc(N(C(=O)CCl)c2ccc(Cl)cc2)c2ccccc21,58
Cn1c(-c2ccccc2)c(C(=O)CC#N)c2ccccc21,-45*
COC1=CC(=O)C(OC)=C(OC)C1=O,76
COC(=O)CCC(=O)OC1(C)C(=O)C2=CN(C3CCCC3)C(c3ccc(OC)cc3)=CC2=C(Br)C1=O (configuration not stated),38
CCc1nc2sc3c(=O)[nH]cnc3c2c2c1CSC(C)(C)C2,37
